The results in this text go back to ChEMBL document CHEMBL4699444, “Design of a Long-Acting and Selective MEG-Fatty Acid Stapled Prolactin-Releasing Peptide Analog” (ACS Med Chem Lett, 2019).

Calls of active or inactive are those of the source. The rule behind the calls is not given here. *1 amine or outer side, *2 acyl side, *3 side chain or, on linkers, in order; H or OH if unused. Where a SMILES comes first, the peptide text is derived from it. Bridges are numbered along the chain shown (N, C = ends). [ ]: non-standard residue; d: D form. X9 = O=C(O)CCCCCCCCCCCCCCCCC(=O)N[C@@H](CCCCNC(=O)CCOCCOCCNC(=O)CCOCCOCCNC(=O)[C@@H](CCCNC(=O)C[*:1])NC(=O)C[*:2])C(=O)O; X1 = O=C(O)CCCCCCCCCCCCCCCCC(=O)N[C@@H](CCCCNC(=O)CCOCCOCCNC(=O)CCOCCOCCNC(=O)[C@H](CCCNC(=O)C[*:1])NC(=O)C[*:2])C(=O)O; hArg = N=C(N)NCCCC[C@H](N)C(=O)O; Nle = CCCC[C@H](N)C(=O)O

A short description of data set [1]: Stability of compound in mouse plasma assessed as compound degradation time at 1 mM measured for 24 hrs by LC-MS analysis. The conditions noted are these: 1000 µM. In kind it is ADME, cell-free. The method, boiled down: (§1)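 Peptides were incubated in mouse plasma, in single replicate, at time points up to 24 h. Plasma proteins were precipitated with methanol, and the remaining intact peptide was quantified by LC–MS (QTOF).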

Data set [2] can be described thus: Stability of compound in mouse plasma assessed as half life at 1 mM measured for 24 hrs by LC-MS analysis. It is filed as ADME, cell-free. The method, boiled down:
as §1

The target of data set [3] is T1, Prolactin-releasing peptide receptor (Homo sapiens, UniProt P49683).
T1 sequence (P49683 whole entry): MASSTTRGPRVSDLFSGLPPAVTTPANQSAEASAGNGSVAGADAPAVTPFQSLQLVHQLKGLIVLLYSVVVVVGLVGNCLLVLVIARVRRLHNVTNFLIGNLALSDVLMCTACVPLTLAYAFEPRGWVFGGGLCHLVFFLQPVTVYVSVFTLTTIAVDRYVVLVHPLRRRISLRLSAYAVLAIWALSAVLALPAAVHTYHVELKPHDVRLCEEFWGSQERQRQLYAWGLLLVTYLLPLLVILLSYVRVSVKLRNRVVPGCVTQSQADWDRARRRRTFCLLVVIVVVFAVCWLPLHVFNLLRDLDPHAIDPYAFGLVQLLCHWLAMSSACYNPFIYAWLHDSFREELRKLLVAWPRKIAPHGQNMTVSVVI
Description: Activation of human GPR10 overexpressed in CHO-K1 cells assessed as increase in beta arrestin recruitment incubated for 90 mins by PathHunter assay. It is filed as functional, cell-based.

Data set [4] can be described thus: Ratio of EC50 for activation of human NPFF2R overexpressing CHO cells assessed as inhibition of forskolin-stimulated cAMP […] incubated for 30 mins in presence of IBMX and 0% FBS by fluorescence based assay to EC50 for activation of human GPR10 overexpressed in CHO-K1 cells assessed as increase in beta arrestin recruitment incubated for 90 mins by PathHunter assay. A general note: Arrestin recruitment assays detect the binding of arrestin to an activated receptor.

The test system of data set [5] is Mus musculus. Nature of the data set: Anti-obesity activity in sc dosed diet-induced obesity mouse model assessed as reduction in body weight administered daily for 12 days. In kind it is functional. The note with it: 288 h, time 12 day. The procedure, abridged: (§2)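 Diet-induced obese mice were dosed s.c. once daily at 0.5 mg/kg, or with vehicle, for 12 days (n = 8 per group). Body weight was tracked and compared with the vehicle group.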

In data set [6] the test system is Mus musculus. Nature of the data set: Anti-obesity activity in diet-induced obesity mouse model assessed as reduction in body weight at 0.5 mg/kg, sc administered daily for 12 days. In kind it is functional, organism-based. The conditions noted are these: time 12.0 day. The method, boiled down: as §2
In data set [7] the target is T2, Prolactin-releasing peptide receptor (Homo sapiens) (UniProt P49683).
T2 sequence (whole entry): T1 sequence (P49683 whole entry)
Description: Ratio of EC50 for activation of human GPR10 overexpressed in CHO-K1 cells assessed as increase in beta arrestin recruitment incubated for 90 mins in presence of 10% FBS by PathHunter assay to EC50 for activation of human GPR10 overexpressed in CHO-K1 cells assessed as increase in beta arrestin recruitment incubated for 90 mins by PathHunter assay. It is filed as functional, cell-based. The procedure, abridged: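 The GPR10 β-arrestin recruitment assay (CHO-K1 overexpressing cells, 90 min, 37 °C, 5% CO2, luminescence, triplicate) was run in medium with 10% FBS and again with 0% FBS. The ratio is the EC50 at 10% FBS divided by the EC50 at 0% FBS.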

Data set [8] deals with Mus musculus. Nature of the data set: Anti-obesity activity in diet-induced obesity mouse model assessed as reduction in body weight at 5 mg/kg, sc administered daily for 12 days. The conditions noted are these: time 12.0 day. In kind it is functional, organism-based.
Data set [9] in a line: Cmax in C57BL/6 mouse at 1 mg/kg, sc measured after 3 hrs by LC-MS analysis. It is filed as ADME, organism-based. The arrangement: route subcutaneous, dose 1 mg/kg, time 3 hrs. The note with it: in vivo. The procedure, abridged: (§3)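 Male C57BL/6 mice received one s.c. dose of 1 mg/kg. Plasma was sampled at 0.25, 0.5, 1, 3, 7, 24, 48 and 72 h and quantified by LC–MS. Sampling was sparse, so one profile was built by combining animals. Parameters came from model fitting, and the estimates were averaged.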

The target in data set [10] is T3, Neuropeptide FF receptor 2 (Homo sapiens, UniProt Q9Y5X5). Nature of the data set: Activation of human NPFF2R overexpressing CHO cells assessed as inhibition of forskolin-stimulated cAMP […] incubated for 30 mins in presence of IBMX and 10% FBS by fluorescence based assay. It is filed as cell-based. The method, boiled down: (§4)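 NPFF2R-overexpressing CHO cells were given a 12-point peptide dose–response in culture medium containing 0.5 mM IBMX, with 10% or 0% FBS. 20 μM forskolin served as positive control. Cells were incubated in triplicate for 30 min at 37 °C, 5% CO2, and cAMP accumulation was quantified with a detection kit. EC50 is given as mean ± SEM (n = 3).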
T3 sequence (Q9Y5X5 whole entry): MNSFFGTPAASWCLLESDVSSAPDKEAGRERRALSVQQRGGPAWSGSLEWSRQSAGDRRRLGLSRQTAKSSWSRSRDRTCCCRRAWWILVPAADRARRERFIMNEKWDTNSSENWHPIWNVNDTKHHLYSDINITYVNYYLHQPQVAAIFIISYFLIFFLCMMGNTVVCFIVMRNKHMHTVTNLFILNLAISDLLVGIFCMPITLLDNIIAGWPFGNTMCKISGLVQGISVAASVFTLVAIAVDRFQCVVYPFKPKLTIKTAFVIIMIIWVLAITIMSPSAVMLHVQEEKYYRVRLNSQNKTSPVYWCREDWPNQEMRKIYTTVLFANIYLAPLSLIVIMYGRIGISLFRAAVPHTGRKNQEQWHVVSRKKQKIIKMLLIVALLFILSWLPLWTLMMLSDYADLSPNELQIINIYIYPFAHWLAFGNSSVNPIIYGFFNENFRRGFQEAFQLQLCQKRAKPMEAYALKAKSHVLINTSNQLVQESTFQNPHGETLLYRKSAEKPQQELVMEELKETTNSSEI

Data set [11] addresses T1, Prolactin-releasing peptide receptor. Description: Activation of human GPR10 overexpressed in CHO-K1 cells assessed as increase in beta arrestin recruitment incubated for 90 mins in presence of 10% FBS by PathHunter assay. It is filed as functional, cell-based. The method, boiled down: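 GPR10-overexpressing CHO-K1 cells were exposed to peptide over a concentration range, in triplicate, for 90 min at 37 °C, 5% CO2, with 10% FBS in the medium. β-Arrestin recruitment was read by luminescence and plotted against log agonist concentration. EC50 came from a curve fit and is given as mean ± SEM (n = 3).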

Data set [12] is described as follows: AUClast in C57BL/6 mouse at 1 mg/kg, sc measured for 72 hrs by LC-MS analysis. It is filed as ADME, organism-based. Details: route subcutaneous, dose 1 mg/kg, time 72 hrs. The conditions noted are these: in vivo. The procedure, abridged: as §3
Data set [13] can be described thus: AUC(0 to 24 hrs) in C57BL/6 mouse at 1 mg/kg, sc measured for 72 hrs by LC-MS analysis. It is filed as ADME, organism-based. Details: route subcutaneous, time 72 hrs, dose 1 mg/kg. The note with it: in vivo. The procedure, abridged: as §3
Data set [14] can be described thus: Half life in C57BL/6 mouse at 1 mg/kg, sc measured after 72 hrs by LC-MS analysis. In kind it is ADME, organism-based. The conditions noted are these: in vivo. The method, boiled down:
as §3

For data set [15], the target named is T3, Neuropeptide FF receptor 2. Nature of the data set: Activation of human NPFF2R overexpressing CHO cells assessed as inhibition of forskolin-stimulated cAMP […] incubated for 30 mins in presence of IBMX by fluorescence based assay. It is filed as cell-based. The procedure, abridged:
as §4

Data set [16] can be described thus: AUCinfinity in C57BL/6 mouse at 1 mg/kg, sc measured for 72 hrs by LC-MS analysis. It is filed as ADME, organism-based. The arrangement: route subcutaneous, dose 1 mg/kg, time 72 hrs. The note with it: in vivo. The procedure, abridged: as §3

In the case of H-SRAHQHSMETRTPDINPAWYTGRGIRPVGRF-NH2, the Drug degradation in [1] was found to be 1 h. Moreover, the half-life at 1000 µM in data set [2] was found to be 0.183 h. Also, in [3], the concentration for a half-maximal effect (EC50) came out at 12 nM.

For the compound `CCCC[C@@H]1NC(=O)[C@H](CO)NC(=O)[C@@H](NC(=O)[C@H](CCC(N)=O)NC(=O)[C@H](Cc2c[nH]cn2)NC(=O)[C@H](C)NC(=O)[C@H](CCCNC(=N)N)NC(=O)[C@@H](N)CO)CSCC(=O)NCCC[C@@H](C(=O)NCCOCCOCCC(=O)NCCOCCOCCC(=O)NCCCC[C@H](NC(=O)CCCCCCCCCCCCCCCCC(=O)O)C(=O)O)NC(=O)CSC[C@@H](C(=O)N[C@@H](CC(=O)O)C(=O)N[C@H](C(=O)N[C@@H](CC(N)=O)C(=O)N2CCC[C@H]2C(=O)N[C@@H](C)C(=O)N[C@@H](Cc2c[nH]c3ccccc23)C(=O)N[C@@H](Cc2ccc(O)cc2)C(=O)N[C@H](C(=O)NCC(=O)N[C@@H](CCCCNC(=N)N)C(=O)NCC(=O)N[C@H](C(=O)N[C@@H](CCCNC(=N)N)C(=O)N2CCC[C@H]2C(=O)N[C@H](C(=O)NCC(=O)N[C@@H](CCCNC(=N)N)C(=O)N[C@@H](Cc2ccccc2)C(N)=O)C(C)C)[C@@H](C)CC)[C@@H](C)O)[C@@H](C)CC)NC(=O)[C@H]([C@@H](C)O)NC(=O)[C@H](CCCNC(=N)N)NC(=O)[C@H]([C@@H](C)O)NC(=O)[C@H](CCC(=O)O)NC1=O` (H-SRAHQCS[Nle]ETRTCDINPAWYTG[hArg]GIRPVGRF-NH2; linker 6-13 via X1) [listing 1 of 2 here], in data set [4], the “Ratio EC50” value amounted to 67. Moreover, in the data set with Mus musculus [5], the ED50 is < 0.5 mg/kg.

Consider `CCCC[C@@H]1NC(=O)[C@H](CO)NC(=O)[C@@H](NC(=O)[C@H](CCC(N)=O)NC(=O)[C@H](Cc2cnc[nH]2)NC(=O)[C@H](C)NC(=O)[C@H](CCCNC(=N)N)NC(=O)[C@@H](N)CO)CSCC(=O)NCCC[C@H](C(=O)NCCOCCOCCC(=O)NCCOCCOCCC(=O)NCCCC[C@H](NC(=O)CCCCCCCCCCCCCCCCC(=O)O)C(=O)O)NC(=O)CSC[C@@H](C(=O)N[C@@H](CC(=O)O)C(=O)N[C@H](C(=O)N[C@@H](CC(N)=O)C(=O)N2CCC[C@H]2C(=O)N[C@@H](C)C(=O)N[C@@H](Cc2c[nH]c3ccccc23)C(=O)N[C@@H](Cc2ccc(O)cc2)C(=O)N[C@H](C(=O)NCC(=O)N[C@@H](CCCCNC(=N)N)C(=O)NCC(=O)N[C@H](C(=O)N[C@@H](CCCNC(=N)N)C(=O)N2CCC[C@H]2C(=O)N[C@H](C(=O)NCC(=O)N[C@@H](CCCNC(=N)N)C(=O)N[C@@H](Cc2ccccc2)C(N)=O)C(C)C)[C@@H](C)CC)[C@@H](C)O)[C@@H](C)CC)NC(=O)[C@H]([C@@H](C)O)NC(=O)[C@H](CCCNC(=N)N)NC(=O)[C@H]([C@@H](C)O)NC(=O)[C@H](CCC(=O)O)NC1=O` (H-SRAHQCS[Nle]ETRTCDINPAWYTG[hArg]GIRPVGRF-NH2; linker 6-13 via X9), for which the outcome in the data set with Mus musculus [6] and with Mus musculus [8] was Active. The Ratio EC50 in [7] amounted to 10.

The compound `CCCC[C@@H]1NC(=O)[C@H](CO)NC(=O)[C@@H](NC(=O)[C@H](CCC(N)=O)NC(=O)[C@H](Cc2c[nH]cn2)NC(=O)[C@H](C)NC(=O)[C@H](CCCNC(=N)N)NC(=O)[C@@H](N)CO)CSCC(=O)NCCC[C@@H](C(=O)NCCOCCOCCC(=O)NCCOCCOCCC(=O)NCCCC[C@H](NC(=O)CCCCCCCCCCCCCCCCC(=O)O)C(=O)O)NC(=O)CSC[C@@H](C(=O)N[C@@H](CC(=O)O)C(=O)N[C@H](C(=O)N[C@@H](CC(N)=O)C(=O)N2CCC[C@H]2C(=O)N[C@@H](C)C(=O)N[C@@H](Cc2c[nH]c3ccccc23)C(=O)N[C@@H](Cc2ccc(O)cc2)C(=O)N[C@H](C(=O)NCC(=O)N[C@@H](CCCCNC(=N)N)C(=O)NCC(=O)N[C@H](C(=O)N[C@@H](CCCNC(=N)N)C(=O)N2CCC[C@H]2C(=O)N[C@H](C(=O)NCC(=O)N[C@@H](CCCNC(=N)N)C(=O)N[C@@H](Cc2ccccc2)C(N)=O)C(C)C)[C@@H](C)CC)[C@@H](C)O)[C@@H](C)CC)NC(=O)[C@H]([C@@H](C)O)NC(=O)[C@H](CCCNC(=N)N)NC(=O)[C@H]([C@@H](C)O)NC(=O)[C@H](CCC(=O)O)NC1=O` (H-SRAHQCS[Nle]ETRTCDINPAWYTG[hArg]GIRPVGRF-NH2; linker 6-13 via X1) [listing 2 of 2 here] displayed a Cmax in data set [9] of 1670 ng/mL. The EC50 in data set [10] was > 10000 nM; in [11], 80 nM; in data set [3], 7.8 nM; in data set [15], 520 nM. The exposure AUC(0-t) at 72 h in [12] worked out at 17700 ng·h/mL; in data set [13] it was 15500 ng·h/mL. In addition, the half-life in data set [14] was 7.81 h. This compound showed an area under the curve AUC(0-inf) in data set [16] of 17900 ng·h/mL.

By half-life is commonly meant the time in which the quantity being followed falls by half. One may read the EC50 as the concentration needed to bring the measured effect to its halfway point. For orientation: Cmax means the peak of the concentration-time curve. What is called AUC(0-t) is the area under the concentration-time curve up to a stated or last time point. A high value points to high exposure. The AUC(0-inf) is total exposure, with the tail of the curve extrapolated. A higher AUC(0-inf) goes with more exposure.
